# Results reported in ChEMBL document CHEMBL1142741, “Norpiperidine imidazoazepines as a new class of potent, selective, and nonsedative H1 antihistamines” (J Med Chem, 2005).
# Key:
# [1] = Solubility in 0.1 M HCl at pH 2.7; format: physicochemical
# Procedure, shortened: (§1)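 Excess or stated amounts of solute were shaken in closed vials of solvent for 24 h at 20 °C, following Higuchi and Connors. For clear solutions, only pH was recorded and solubility was taken as solute added per solvent volume. Turbid samples were filtered through 0.45 µm, the filtrate pH was recorded, and concentration was measured by UV absorption.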
# [2] = Solubility in 0.1 M NaOH at pH 13.0; format: physicochemical; procedure, shortened: as §1
# [3] = Solubility in simulated intestinal fluid at pH 10.1; format: physicochemical; procedure, shortened: as §1
# [4] = Solubility in buffer of (pH 8) at pH 9.0; format: physicochemical; details: buffer (pH 8); procedure, shortened: as §1
# [5] = Solubility in buffer (pH 6) at pH 9.2; format: physicochemical; procedure, shortened: as §1
# [6] = Solubility in buffer (pH 4) at pH 5.4; format: physicochemical; procedure, shortened: as §1
# [7] = Solubility in simulated gastric fluid at pH 3.1; format: physicochemical; procedure, shortened: as §1
# [8] = Solubility in buffer (pH 10) at pH 10.2; format: physicochemical; procedure, shortened: as §1
# [9] = Solubility in buffer (pH 2) at pH 4.8; format: physicochemical; procedure, shortened: as §1
# [10] = tested on: Rattus norvegicus; test: Effective dose for inhibition of skin reactions induced by serotonin in rat by 2 hr after the subcutaneous administration; format: functional; details: sc
# Procedure, shortened: (§2)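 Male Wistar rats (200-240 g) were passively sensitized with intradermal ovalbumin-specific IgE serum; 50 h later histamine (50 µg), serotonin (0.1 µg) and Ascaris allergens (1/2 in saline) were injected intradermally at dorsal sites. Compound was given sc 2 h before challenge, with two observers' scores summed. Histamine and serotonin: inhibition score <4, blockade <3. PCA and Ascaris: score <3. ED50 by Finney's method, five animals per dose.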
# [11] = tested on: Canis familiaris; test: Peak effective dose for inhibition of skin reactions induced by Ascaris allergens in dog by 4 hr after the oral administration; details: Canis lupus familiaris
# [12] = tested on: Rattus norvegicus; test: Effective dose for blockade of skin reactions induced by histamine in rat by 2 hr after the subcutaneous administration; format: functional; details: sc; procedure, shortened: as §2
# [13] = pKa2 value was determined; format: physicochemical
# Procedure, shortened: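 logP was measured in octanol/pH 12 buffer; pKa was measured by the Sirius PCA 101 method.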
# [14] = tested on: Cavia porcellus; test: Effective dose for inhibition of skin reactions induced by substance P in guinea pig by 2 hr after the oral administration
# [15] = tested on: Canis familiaris; test: Duration of action against Ascaris allergens induced cutaneous reactions was determined by oral administration at four times the peak effect dose in dog; format: functional, Canis lupus familiaris
# Procedure, shortened: (§3)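 Beagle dogs of both sexes, selected for sensitivity to Ascaris allergens (ACF, 1/100 in saline), injected intradermally at three chest sites. Wheal diameter and skin thickness increase were read 15 min after injection, before and 1, 4, 20 and 72 h after oral dosing. Onset and duration were estimated graphically at four times the peak-effect dose.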
# [16] = tested on: Rattus norvegicus; test: Effective dose for blockade of skin reactions induced by Ascaris allergens in rat by 2 hr after the subcutaneous administration; format: functional; details: sc; procedure, shortened: as §2
# [17] = tested on: Rattus norvegicus; test: Effective dose for the inhibition of 48/80-induced lethal anaphylactic reaction was determined in rat by 2 hours after oral administration; format: functional
# Procedure, shortened: (§4)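 Compound or solvent was given sc 1 h or po 2 h beforehand at 10 mL/kg, dosed as base equivalents from a 0.04-10 mg/kg geometric series, five rats per dose.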
# [18] = biological target: Histamine H1 receptor (Homo sapiens, UniProt P35367); test: Binding affinity for H1 histamine receptor expressed in CHO cells; format: cell-based
# Chain of Histamine H1 receptor (P35367 whole entry): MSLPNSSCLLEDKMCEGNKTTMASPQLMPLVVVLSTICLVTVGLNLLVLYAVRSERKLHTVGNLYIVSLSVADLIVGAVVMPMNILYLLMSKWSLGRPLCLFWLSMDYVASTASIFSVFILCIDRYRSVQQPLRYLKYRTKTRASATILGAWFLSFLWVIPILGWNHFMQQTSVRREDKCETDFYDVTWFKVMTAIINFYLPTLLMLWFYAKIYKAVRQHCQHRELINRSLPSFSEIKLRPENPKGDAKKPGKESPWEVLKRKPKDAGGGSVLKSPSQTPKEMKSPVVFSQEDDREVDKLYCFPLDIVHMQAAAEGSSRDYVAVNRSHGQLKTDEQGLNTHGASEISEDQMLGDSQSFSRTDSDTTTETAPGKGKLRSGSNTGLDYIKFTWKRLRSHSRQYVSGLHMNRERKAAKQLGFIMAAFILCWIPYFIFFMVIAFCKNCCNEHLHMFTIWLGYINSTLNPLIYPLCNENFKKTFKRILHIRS
# [19] = tested on: Cavia porcellus; test: Effective dose for inhibition of skin reactions induced by Ascaris allergens in guinea pig by 2 hr after the oral administration
# [20] = tested on: Cavia porcellus; test: Effective dose for blockade of skin reactions induced by histamine in guinea pig by 2 hr after the oral administration
# [21] = Partition coefficient (logP); format: physicochemical; details: octanol/water
# [22] = tested on: Rattus norvegicus; test: Effective dose for the inhibition of 48/80-induced lethal anaphylactic reaction was determined in rat by 1 hour after subcutaneous administration; format: functional; details: sc; procedure, shortened: as §4
# [23] = tested on: Rattus norvegicus; test: Effective dose for blockade of skin reactions induced by passive cutaneous anaphylaxis in rat by 2 hr after the subcutaneous administration; format: functional; details: sc; procedure, shortened: as §2
# [24] = tested on: Canis familiaris; test: Onset action against Ascaris allergens induced cutaneous reactions was determined by oral administration at four times the peak effect dose in dog; format: functional, Canis lupus familiaris; procedure, shortened: as §3
# [25] = tested on: Cavia porcellus; test: Effective dose for inhibition of skin reactions induced by histamine in guinea pig by 2 hr after the oral administration
# [26] = tested on: Rattus norvegicus; test: Effective dose for inhibition of skin reactions induced by histamine in rat by 2 hr after the subcutaneous administration; format: functional; details: sc; procedure, shortened: as §2
# [27] = pKa1 value was determined; format: physicochemical; details: read-out: pKa1
# [28] = tested on: Rattus norvegicus; test: Effective dose for the inhibition of 48/80-induced lethal anaphylactic reaction was determined in rat by 2 hour after oral administration; format: functional; procedure, shortened: as §4
# [29] = Solubility in water at pH 2.0; format: physicochemical; procedure, shortened: as §1
# [30] = Solubility in 0.1 M NaOH at pH 12.6; format: physicochemical; procedure, shortened: as §1
# [31] = Solubility in simulated intestinal fluid at pH 2.3; format: physicochemical; procedure, shortened: as §1
# [32] = Solubility in buffer (pH 10) at pH 4.3; format: physicochemical; procedure, shortened: as §1
# [33] = Solubility in simulated gastric fluid at pH 1.1; format: physicochemical; procedure, shortened: as §1
# [34] = Solubility in buffer (pH 6) at pH 4.2; format: physicochemical; procedure, shortened: as §1
# [35] = Solubility in 0.1 M HCl at pH 1.0; format: physicochemical; procedure, shortened: as §1
# [36] = Solubility in water mg/mL; format: physicochemical; procedure, shortened: as §1
# [37] = Solubility in buffer (pH 2) at pH 1.1; format: physicochemical; details: in the assay text read “pH 1.8” for “pH 1.1”; procedure, shortened: as §1
# [38] = Solubility in buffer (pH 4) at pH 2.9; format: physicochemical; procedure, shortened: as §1
# [39] = Solubility in buffer (pH 8) at pH 3.8; format: physicochemical; procedure, shortened: as §1
SMILES,ED50 [10],ED50 [11],ED50 [12],ED50 [14],Time [15],ED50 [16],Ki [18],ED50 [19],ED50 [20],logP [21],ED50 [22],ED50 [23],Time [24],ED50 [25],ED50 [26],pKa [27],ED50 [28],also measured
Cl.NC(=O)c1cnc2n1CCc1ccccc1C21CCNCC1,–,–,–,–,–,–,–,–,–,–,–,–,–,–,–,–,–,solubility [1]: > 20 mg/mL; solubility [2]: 0.93 mg/mL; solubility [3]: 1.69 mg/mL; solubility [4]: 12.2 mg/mL; solubility [5]: 8.04 mg/mL; solubility [6]: > 20 mg/mL; solubility [7]: > 20 mg/mL; solubility [8]: 1.65 mg/mL; solubility [9]: > 20 mg/mL
Cn1ccc2c1CCn1ccnc1C2=C1CCNCC1,> 0.16 mg/kg,0.038 mg/kg,0.13 mg/kg,1.7 mg/kg,35 h,0.13 mg/kg,22 nM,8.7 mg/kg,0.96 mg/kg,1.25,0.028 mg/kg,0.08 mg/kg,<1 h,0.24 mg/kg,0.08 mg/kg,9.85,–,Pka2 [13]: 6.52; ED50 [17]: 0.76 mg/kg
Cn1ccc2c1C(=O)Cn1ccnc1C2=C1CCNCC1,> 10 mg/kg,0.018 mg/kg,0.95 mg/kg,> 2.5 mg/kg,13 h,2.9 mg/kg,12 nM,0.42 mg/kg,0.08 mg/kg,–,0.037 mg/kg,0.42 mg/kg,<1 h,0.02 mg/kg,0.55 mg/kg,–,0.34 mg/kg,–
Cl.Cl.O=C(O)COCCN1CCN([C@H](c2ccccc2)c2ccc(Cl)cc2)CC1 [LEVOCETIRIZINE DIHYDROCHLORIDE],> 10 mg/kg,0.14 mg/kg,0.68 mg/kg,> 2.5 mg/kg,30 h,3.6 mg/kg,–,> 2.5 mg/kg,0.14 mg/kg,–,–,2.7 mg/kg,<1 h,0.046 mg/kg,0.68 mg/kg,–,1.2 mg/kg,–
CCOC(=O)N1CCC(=C2c3ccc(Cl)cc3CCc3cccnc32)CC1 [LORATADINE],6.2 mg/kg,0.2 mg/kg,1.8 mg/kg,2.2 mg/kg,33 h,2.7 mg/kg,–,0.42 mg/kg,0.32 mg/kg,–,0.29 mg/kg,1.6 mg/kg,<1 h,0.08 mg/kg,0.89 mg/kg,–,0.22 mg/kg,–
Cl.Cl.NC(=O)c1cnc2n1CCc1ccccc1C21CCNCC1 [VAPITADINE DIHYDROCHLORIDE],> 10 mg/kg,0.024 mg/kg,1.4 mg/kg,1.6 mg/kg,21 h,2.7 mg/kg,19 nM,1.2 mg/kg,0.14 mg/kg,1.18,0.056 mg/kg,2.3 mg/kg,<1 h,0.1 mg/kg,0.51 mg/kg,9.88,1.2 mg/kg,solubility [29]: > 20 mg/mL; solubility [30]: 3.09 mg/mL; solubility [31]: > 20 mg/mL; solubility [32]: > 20 mg/mL; pKa ([13]; read-out: pKa2): 3; solubility [33]: > 20 mg/mL; solubility [34]: > 20 mg/mL; solubility [35]: > 20 mg/mL; solubility [36]: > 20 mg/mL; solubility [37]: > 20 mg/mL; solubility [38]: > 20 mg/mL; solubility [39]: > 20 mg/mL
